Experimental data gathered from unrelated publications.
Compare with care: the assays were run in different laboratories.
Organism: Trypanosoma brucei
Read-out: parasite growth

Cc1ccc2nc(-c3ccc(F)c(F)c3)c(CN3CCC(Cc4ccccc4)CC3)n2c1 — EC90 (48 h): 18100 nM
Fc1ccc(-c2ncn(C3CCNCC3)c2-c2ccnc(Oc3ccc(Oc4ccccc4)cc3)n2)cc1 — EC50: 794 nM
C#CCN(Cc1cnc2nc(N)nc(N)c2n1)c1ccc(C(=O)N2CCC(C(=O)OC)CC2)cc1 — inhibition (resazurin; 10 µM, 72 h): 23%
O=C(Cn1ccnc1[N+](=O)[O-])NCc1ccccc1 — IC50: 96000 nM
Nc1nccc(C#Cc2cncnc2Nc2ccc(OCc3cccc(F)c3)c(Cl)c2)n1 — EC50: 3160 nM
OC(c1ccccc1)c1ccccc1 — EC50: > 100000 nM
[O-][S+]1CCN(Cc2ccc(-c3ccc4ncnc(Nc5ccc(OCc6ccccc6)c(Cl)c5)c4c3)o2)CC1 — EC50: 631 nM
CN(Cc1cnc2nc(N)nc(N)c2n1)c1ccc(C(=O)N2CCCCC2)cc1 — inhibition (resazurin; 10 µM, 72 h): 48%
Cc1ccc2nc(-c3ccc(F)c(F)c3)c(CN3CCN(C4CCCCC4)CC3)n2c1 — EC50 (48 h): > 20000 nM
ClCCOC1c2ccccc2CCc2ccccc21 — EC50: 27900 nM
NS(=O)(=O)c1ccc(Nc2cc(-c3ccc(O)c(F)c3)n[nH]2)cc1 — EC50: 6310 nM
CCOC(=O)C1CCCN1C(=O)c1ccc(NCc2cnc3nc(N)nc(N)c3n2)cc1 (stereo not shown) — inhibition (resazurin; 10 µM, 72 h): 30%
NC(=O)CN1C(=O)CNC2(C1=O)C1CC3CC(C1)CC2C3 (stereo not shown) — IC50 (pH 7.4, blood stage): 200000 nM
COC(=O)C1CCN(C(=O)c2ccc(N(CCO)Cc3cnc4nc(N)nc(N)c4n3)cc2)CC1 — inhibition (resazurin; 10 µM, 72 h): 9%
Cc1ccc(C(=O)Nc2ccc(S(=O)(=O)O)c3cc(S(=O)(=O)O)cc(S(=O)(=O)O)c23)cc1NC(=O)c1cccc(NC(=O)Nc2cccc(C(=O)Nc3cc(C(=O)Nc4ccc(S(=O)(=O)O)c5cc(S(=O)(=O)O)cc(S(=O)(=O)O)c45)ccc3C)c2)c1 — IC50 (resazurin): 60 nM
N=C(N)c1ccc(OCCCCCOc2ccc(C(=N)N)cc2)cc1 — EC50: 1.24 nM
N=C(N)c1ccc(OCCCCCOc2ccc(C(=N)N)cc2)cc1 — IC50 (resazurin; RHODESIENSE STIB900): 1.8 nM
COc1cc2c(cc1Nc1nc(Nc3ccsc3C(N)=O)c3cc[nH]c3n1)N(C(=O)CN(C)C)CCC2 — EC50: 631 nM
Cc1ccc2nc(-c3ccc(Cl)cc3)cn2c1 — EC50 (48 h): 10400 nM
CCOC(=O)C1CCN(C(=O)c2ccc(N(C)Cc3cnc4nc(N)nc(N)c4n3)cc2)CC1 — inhibition (resazurin; 10 µM, 72 h): 47%
CCS(=O)(=O)N(C)c1ccc(NC(=O)c2cccc(C(=N)N)c2)cc1OCc1ccc(C(=N)N)cc1 — IC50: 500 nM
CS(=O)(=O)CCNCc1cc(-c2cc3c(Nc4ccc(OCc5cccc(F)c5)c(Cl)c4)ncnc3s2)cs1 — EC50: 794 nM
O=C(Nc1ccnc(C(F)(F)F)c1)Nc1cccc2c1OC(F)(F)O2 — IC50 (RHODESIENSE STIB900): 14000 nM
NC(=O)C1CCN(C(=O)c2ccc(NCc3cnc4nc(N)nc(N)c4n3)cc2)CC1 — inhibition (resazurin; 10 µM, 72 h): 12%
COc1cc(N2CCN(C(C)C)CC2)ccc1Nc1nc(Nc2ccc(F)cc2C(N)=O)c2cc[nH]c2n1 — EC50: 200 nM
COc1ccc(CNC(=O)c2ccc(CNCc3cnc4nc(N)nc(N)c4n3)cc2)cc1OC — inhibition (resazurin; 10 µM, 72 h): 36%
COc1c(Br)cc(Br)cc1CN[C@H]1CCCN(c2nc3nc(Cl)ccc3[nH]2)C1 — EC50: 40 nM
CS(=O)(=O)CCNCc1ccc(-c2ccc3ncnc(Nc4ccc(OCc5cccc(F)c5)c(C(F)(F)F)c4)c3c2)o1 — EC50: 2000 nM
O=C(Nc1ccc2c(c1)B(O)OC2)Nc1ccc(F)c(C(F)(F)F)c1 — IC50 (RHODESIENSE STIB900): 520 nM
COc1ccc(Oc2ccc(CNCc3cnc4nc(N)nc(N)c4n3)cc2)cc1 — inhibition (resazurin; 10 µM, 72 h): 31%
OC1c2ccccc2CCc2ccccc21 — EC50: 51300 nM
